As a reminder, the inhibition is the relative decrease from the control value, in per cent.

Screen size: about 65,000 compounds; about 280 (0.43%) were called active. Only a selection was taken, and actives are over-represented in it overall. Values without a mark were called inactive.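 Rule for the calls: active = inhibition above the mean of all tested compounds plus 3 SD (cut at about 52% in these data); inactive = the rest.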

Sequence of Nuclear receptor ROR-alpha (Homo sapiens) (P35398 whole entry, looked up, the tested form may be a part): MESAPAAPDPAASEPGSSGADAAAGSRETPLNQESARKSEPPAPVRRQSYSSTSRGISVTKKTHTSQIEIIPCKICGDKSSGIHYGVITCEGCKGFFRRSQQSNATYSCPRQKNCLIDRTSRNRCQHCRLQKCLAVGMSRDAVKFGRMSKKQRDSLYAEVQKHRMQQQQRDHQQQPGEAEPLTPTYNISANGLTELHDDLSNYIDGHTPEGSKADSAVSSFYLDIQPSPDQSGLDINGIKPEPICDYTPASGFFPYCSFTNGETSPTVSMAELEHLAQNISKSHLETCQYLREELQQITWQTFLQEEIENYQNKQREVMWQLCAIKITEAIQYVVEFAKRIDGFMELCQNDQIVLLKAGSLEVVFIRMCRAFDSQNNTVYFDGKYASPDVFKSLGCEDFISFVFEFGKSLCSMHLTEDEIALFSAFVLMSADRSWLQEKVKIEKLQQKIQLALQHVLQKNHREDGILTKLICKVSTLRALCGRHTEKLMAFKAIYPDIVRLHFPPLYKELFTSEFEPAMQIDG

The target of this experiment is Nuclear receptor ROR-alpha (Homo sapiens) (UniProt P35398). The experiment in a line: inhibitors of orphan receptor RORA, primary screen, cell-based, luminescence (AID 561). To be noted: CHO-K1 Gal4-RORA LBD luciferase reporter, at 10 µM, stronger effect = higher value. The procedure, abridged:
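Test system: CHO-K1 cells with Gal4-hRORA LBD fusion and pG5-luc reporter / Compound: single concentration per compound, 10 µM final / Schedule: 20 h compound treatment, 37 °C / Signal: luminescence from basal luciferase reporter expression / Read-out: % inhibition / Control set: mock-transfected cells as 100%, +RORA DMSO cells as 0% / Replicates: tested once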
In general terms: A reporter such as luciferase makes a cellular process visible.
Regarding `CC(C)CCNc1nc(N2CCCC2)c2c(c1C#N)CCN(C)C2`, the inhibition was -5.2%.
The value for `O=C(Nc1ccc(Cl)cc1)c1ccsn1` was -59.5%.
Regarding `c1c2c(cc3sc(N4CCCCC4)nc13)OCCO2`, the inhibition is 75.4% (active).
With `N#CC(=C1SC=CS1)c1nc(-c2ccccc2)cs1`, the inhibition was -59.7%.
With `CCc1c(C)sc(NC(=O)c2ccc(Br)o2)c1C(=O)OC`, the inhibition is 3.7%.
For `CCOc1cccc(-c2nn3c(-c4ccccn4)nnc3s2)c1`, the inhibition is -0.6%.
With `COC(=O)c1ccc(C2NC(=O)NC(C)=C2C(=O)N(C)C)cc1` (centres undefined), the inhibition is 29.5%.
`CC(C)OCCCNc1ncnc2c1[nH]c1ccc(F)cc12`: the inhibition is 75.5% (active).
`CCOC(=O)Nc1ccccc1N1C(=O)c2ccccc2C1=O`: the inhibition was -13%.
On to `Cc1ccc(CNC(=O)C2CCCN(S(C)(=O)=O)C2)cc1` (centres undefined), for which the inhibition is -3.7%.
On to `CC(C)OC(=O)C(C#N)c1nc2ccccc2nc1N1CCN(Cc2ccccc2)CC1` (centres undefined), for which the inhibition was -19.7%.
As to `CCOC(=O)C1=C(CC)Nc2ccccc2N=C1NC(=O)c1cccc(S(=O)(=O)N2CCCC2)c1`, the inhibition is -0.9%.
In the case of `COC(=O)Cc1cc(=O)n(-c2nc3ccccc3s2)[nH]1`, the inhibition was 10.2%.
The value for `COC(=O)Nc1ncc(CN2C(=O)c3ccccc3C2=O)s1` was 19.5%; that for `OC1CN=C2Sc3ccccc3N2C1` (centres undefined) was 10.5%; that for `Cc1cc2nc(-c3ccc(NC(=O)c4cccnc4)cc3)oc2cc1C` was -71.6%.
Take `CN(Cc1ccccc1)c1nc2c(c(=O)[nH]c(=O)n2C)n1CCSc1nc2ccccc2[nH]1`: the inhibition is -1.9%.
For the compound `CCN1C(=O)/C(=C2\SC(N3CCCCC3)=NC2=O)c2ccccc21`, the inhibition is -84.9%.
Turning to `CCOC(=O)c1nc(-c2ccc3c(c2)OCO3)[nH]c1C`, the inhibition is -66.7%.
`Cc1ccc(CCNC(=O)C2CCN(S(=O)(=O)N3CCCC3)CC2)cc1`: the inhibition was 2.2%.
On to `COc1ccc(-n2ncc3c(N4CCc5ccccc54)ncnc32)cc1`, for which the inhibition is -50.3%.
Take `COC(=O)C(C)C1Sc2ccccc2NC1=O` (centres undefined): the inhibition was 13.2%.
As to `CS(=O)(=O)c1ccc2nc(NC(=O)C3C4C=CC(C4)C3C(=O)O)sc2c1` (centres undefined), the inhibition is 0.6%.
With `O=C(c1cc(-c2cccs2)on1)N1CCCCC1`, the inhibition is -63.4%.
`CCS(=O)(=O)N1CCCC(C(=O)NCCCN(C)Cc2ccccc2)C1` (centres undefined): the inhibition was -3.1%.
Consider `Cn1c(=NC(=O)c2ccco2)sc2cccc(F)c21`, for which the inhibition is -61.5%.
Take `O=C(Nc1nc(-c2ccncc2)cs1)C1COc2ccccc2O1` (centres undefined): the inhibition was -15.8%.
With `COc1cccc(N2CCN(C(=O)C3CCCN(S(=O)(=O)c4cnc[nH]4)C3)CC2)c1` (centres undefined), the inhibition is 4.9%.
Consider `COc1ccc(-c2cc(C(F)(F)F)nc(S(C)(=O)=O)n2)cc1OC`, for which the inhibition was 60.9% (active).
The value for `Cc1cccc(NC(=O)CSc2nc3c(c(=O)[nH]2)CCC3)c1C` was 0.6%.
As for `CC(=O)Nc1ccn(Cc2c(F)cccc2Cl)n1`, the inhibition was -27.2%.
With `Cc1ccsc1C(=O)OCC(=O)c1cc(C)n(CC2CCCO2)c1C` (centres undefined), the inhibition was 85.1% (active).
The value for `CCS(=O)(=O)N1CCCC(C(=O)NCc2ccc(C)cc2)C1` (centres undefined) was 5.2%; that for `CCN(CC)S(=O)(=O)c1cc(C(=O)Nc2ccccn2)ccc1C` was -59.6%.
The value for `CC(C)Cc1cc(C(=O)NCCc2ccccc2)no1` was -23.2%; that for `CCCOc1ccccc1C(=O)NCCCC(=O)O` was 16.7%; that for `CC1(C)CC(CCC(=O)Nc2ccccc2Cl)C(=O)O1` (centres undefined) was 6.6%.
As to `CN(c1ccccc1)c1ccc(/C=c2\s/c(=C(/C#N)C(=O)C(C)(C)C)n(Cc3ccco3)c2=O)cc1`, the inhibition was 11.3%.
On to `CCCCOc1ccc(-c2ncc(C(=O)OCC)c(N)n2)cc1`, for which the inhibition was -59.3%.
`COc1ccc(-n2c(SC)nc(O)cc2=O)cc1`: the inhibition was 8.5%.
Turning to `COc1cccc(C2/C(=C(/O)c3ccncc3)C(=O)C(=O)N2CCCN(C)C)c1` (centres undefined), the inhibition is 17%.
`Cc1ccc(NC(=O)NCC(c2cccnc2)N2CCOCC2)cc1` (centres undefined): the inhibition was 20.8%.
For the compound `CCOC(=O)N1CCN(C(=O)C2CCN(c3ncnc4c3sc3cccc(F)c34)CC2)CC1`, the inhibition was 75.2% (active).
As for `Cc1oc2nc(SCC(=O)NCc3cccnc3)nc(N)c2c1C`, the inhibition is 72.8% (active).
`CN(C)/C=C/c1c(C#N)c(=O)ncn1Cc1ccccc1`: the inhibition is 15.5%.
For `CC(=O)Nc1cccc(-c2cnc3ccccc3n2)c1`, the inhibition is -72.9%.
For the compound `CNC(=O)CSc1nnnn1-c1ccc(C)cc1C`, the inhibition is 14%.
For the compound `CCOC(=O)C1=C(C)NC(C)=C(C(=O)OCC)C1C1=COCCO1`, the inhibition is 7.2%.
Regarding `CC1CCCN(Cc2nc3c(c(=O)n(C)c(=O)n3C)n2CC(=O)c2ccccc2)C1` (centres undefined), the inhibition was -31.2%.
For `CCC(CC)C(=O)Nc1cccc(C(=O)N2CCCC2)c1`, the inhibition is -11%.
As to `CC1CCC(NC(=O)c2ccc(N3CCCC3=O)cc2)CC1` (centres undefined), the inhibition is -61.7%.
For `COc1ccc(OC)c(CN2C(=O)CCC2(C)C(=O)NC2CCCCCC2)c1` (centres undefined), the inhibition is 5.2%.
For `Cc1noc(C)c1S(=O)(=O)Nc1ccc(C(=O)O)cc1`, the inhibition is -7.4%.
`CCOc1ccc(S(=O)(=O)N(CC(=O)O)c2ccccc2)cc1`: the inhibition is 0%.
Turning to `COc1ccccc1CNC(=O)C1CCCN(S(=O)(=O)c2cccc3cccnc23)C1` (centres undefined), the inhibition was 5.2%.
As to `O=C(Nc1c(C(=O)N2CCCCC2)cnn1-c1ccccc1)c1ccco1`, the inhibition was -6.7%.
For `COc1ccc(C(=O)Nc2nncs2)c(OC)c1`, the inhibition is -62.9%.
To `O=C(OC1CCOC1=O)c1ccc(-c2nc3ccccc3s2)s1` (centres undefined) belongs 60.6% (active).
The value for `NC(=O)CSC1=Nc2ccccc2C2=NC(CCC(=O)NCc3ccc(F)cc3)C(=O)N12` (centres undefined) was 17.5%; that for `COCCCNC(=O)Cn1cc(C(=O)C2CC2)c2ccccc21` was -7.6%.
As to `O=C(NCc1ccc2c(c1)OCO2)c1ccc2c(c1)C(=O)N(CC1CCCO1)C2=O` (centres undefined), the inhibition was 4.9%.
`OC(COc1ccc2ccccc2c1)CN1CCOCC1` (centres undefined): the inhibition was -16.8%.
Take `Clc1ccc(C2CC(c3cccs3)n3ncnc3N2)cc1Cl` (centres undefined): the inhibition was -4.7%.
Regarding `CCC(=O)Oc1cccc(C(=O)Nc2ccc(-c3nnc(-c4ccco4)o3)cc2)c1`, the inhibition is -112%.
Consider `O=C(NC1=NCCS1)c1ccc(Cl)s1`, for which the inhibition was -80.1%.
With `COc1ccc(OC)c(CNC(=O)C2CCCN(c3nc4ccccc4o3)C2)c1` (centres undefined), the inhibition is 33.3%.
Regarding `COCn1c(COc2ccccc2)nc2ccccc21`, the inhibition was -53.4%.
The value for `Cc1nc2ccc(S(=O)(=O)NCC(=O)NCCN3CCCCC3C)cc2s1` (centres undefined) was 6.1%; that for `O=C(Nc1ccon1)c1cccc(Cl)c1` was 2.2%.
`CSc1cccc(NC(=O)C2CCCN2S(=O)(=O)c2ccc3c(c2)CCC(=O)N3)c1` (centres undefined): the inhibition was -14%.
To `OCCCN1c2ccccc2Nc2nnc(-c3ccccc3)cc21` belongs -56.8%.
For the compound `COc1ccc(NC(=O)c2cccc(NC(=O)c3ccco3)c2)c(OC)c1`, the inhibition is -19%.
In the case of `O=C(CSc1nc2ccccc2[nH]1)c1cccs1`, the inhibition is -56.5%.
Consider `COc1ccc(OC)c(Nc2nc(-c3ccc(O)c(O)c3)cs2)c1`, for which the inhibition is 74.4% (active).
The value for `O=C1C(C=NCC2CCCO2)=C(O)c2ccccc21` (centres undefined) was -48.7%; that for `CCS(=O)(=O)n1nc(-c2ccc(OC)cc2)nc1SC` was -52.4%; that for `CC(C)(C)c1ccc(C(=O)CSc2ncn[nH]2)cc1` was -54.2%.
Take `O=C(Nc1ccc(Cl)cn1)c1cnn2cccnc12`: the inhibition is -62%.
To `COc1cc(C2C(C(=O)Nc3ccccc3OC)=C(C)Nc3ncnn32)ccc1O` (centres undefined) belongs -9.5%; to `C=C(C)CSc1nc(N)c2c3c(sc2n1)CCC3`, -56.2%.
On to `Cn1c(-c2ccco2)nc2cc3ccccc3cc21`, for which the inhibition was 68.8% (active).
Regarding `O=C(CCSc1ccccc1)NCCSc1ccccn1`, the inhibition is -13.3%.
Regarding `COc1ccc(Cl)cc1S(=O)(=O)Nc1cccc(C(=O)O)c1`, the inhibition is 2.9%.
Take `COC(=O)c1ccc(NC(=O)c2ccco2)cc1`: the inhibition was -77.4%.
For the compound `COc1ccccc1-n1nnnc1S(=O)(=O)Cc1ccc(Cl)cc1`, the inhibition is 54.4% (active).
`O=c1[nH]c(-c2ccccc2)c(-c2ccccc2)[nH]1`: the inhibition is 23.5%.
To `COc1ccc(C)c2sc(=NC(=O)c3ccc(C#N)cc3)n(C)c12` belongs -84.6%; to `CCOc1cc(C(=S)N2CCOCC2)ccc1O`, 8.5%.
The value for `CN(C)c1cc(N)c2ccccc2n1` (tested in a mixture with another compound) was -3.2%; that for `Cc1ccccc1CSc1nnc(-c2cccnc2)n1N` was 7.1%.
In the case of `C(=C\c1ccccc1)/CSc1nnc(-c2cccnc2)n1Cc1ccco1`, the inhibition is -2.8%.
To `Cc1ccnc(N2CCCC(C(=O)Nc3cc(F)ccc3C)C2)n1` (centres undefined) belongs 5.7%; to `CCOc1ccccc1N(CC(=O)NC1CCCCC1)C(=O)CCCC(=O)Nc1ccccn1`, -9%; to `O=C(CC1NCCNC1=O)Nc1ccc(Oc2ccccc2)cc1` (centres undefined), -7.9%.
The value for `CCn1c(=N)c(S(=O)(=O)c2ccc(F)cc2)cc2c(=O)n3ccccc3nc21` was 13.5%; that for `Cc1cccc(NC(=O)c2ccc3ccccc3n2)n1` was -83%.
For `O=C(NCCN1CCOCC1)c1ccc2c(c1)ncn2C1CCCC1`, the inhibition was -3.7%.
For `O=C(CN1C(=O)c2ccccc2S1(=O)=O)N1CCc2ccccc21`, the inhibition is 37.4%.
Turning to `CSc1ccc(NC(=O)N2CC(C)OC(C)C2)cc1` (centres undefined), the inhibition was 9.2%.

The values above are taken from PubChem BioAssay AID561 (The Scripps Research Institute Molecular Screening Center, 2006).
